Converted amounts (≈) assume the structure as drawn. Bounds are passed on as bounds.

Holding throughout (format): functional
Assay [1] is filed under the species Mus musculus. Briefly: Ability to enhance antibody response to tetanus toxoid vaccine, IgG2a. Put shortly: (§1)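 Mice were immunized with tetanus toxoid in an oil-water emulsion with test article, then boosted 21 days after the primary dose. Serum was taken 14 days after the second injection and assayed by ELISA. Values are test titers divided by the titer of controls given oil-water vehicle with tetanus toxoid only.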

The species named for assay [2] is Mus musculus. In words: Half-maximal response in vitro using peritoneal exudate cells from Propionibacterium acnes-primed mice. Particulars: read-out: ED50 (the source's name).
For assay [3], the species on record is Mus musculus. In words: Ability to enhance antibody response to tetanus toxoid vaccine, IgG2b. Summed up: as §1
For assay [4], the species on record is Mus musculus. Briefly: Percent of cytotoxicity was determined for augment vaccine-induced CTL's against EG.7-ova target cells in two separate murine models. Summed up: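 C57BL/6 (H-2b) mice, 6 per group, were immunized on days 0 and 14 with a 2.5% oil-water emulsion containing 25 µg ovalbumin plus test article. On day 21, spleens were tested for ovalbumin-specific CTL against 51Cr-labeled E.G7-ova target cells, an ovalbumin-transfected line. Read-out was percent specific lysis.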

For assay [5], the species on record is Mus musculus. Briefly: Ability to enhance antibody response to tetanus toxoid vaccine, total Immunoglobulin (Ig). Summed up:
as §1

Assay [6] is filed under the species Homo sapiens. In words: Relative ex vivo induction of IL1-beta in human whole blood stimulated with 10 ug/mL. Summed up: (§2)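 Human whole blood was stimulated with sample, and cell-associated TNF-α and IL-1β were measured by sandwich ELISA. Relative induction below 0.05 was scored as not detected.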
The species named for assay [7] is Oryctolagus cuniculus. In words: Minimum pyrogenic dose was determined for Febrile response in a standard 3-rabbit USP pyrogen test by injecting compound in the marginal ear vein. Put shortly:
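Test article dissolved in EtOH, then diluted with D5W to the desired concentrations just before injection. The minimal pyrogenic dose is the dose at which the summed temperature rise over the three rabbits reaches at least 1.2 °C.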

For assay [8], the species on record is Homo sapiens. Briefly: Relative ex vivo induction of TNF-alpha in human whole blood stimulated with 10 ug/mL. Put shortly: as §2
The species named for assay [9] is Mus musculus. Briefly: Ability to enhance antibody response to tetanus toxoid vaccine, IgG1. Put shortly:
as §1

Turning to `CCCCCCCCCCCCCC(=O)O[C@H](CCCCCCCCCCC)CC(=O)NC(CO[C@@H]1OC(CO)[C@H](OP(=O)(O)O)C(OC(=O)C[C@@H](CCCCCCCCCCC)OC(=O)CCCCCCCCCCCCC)[C@@H]1NC(=O)C[C@@H](CCCCCCCCCCC)OC(=O)CCCCCCCCCCCCC)C(=O)O` (stereo partly specified), the Response in assay [1] is on record as 2.1; in [3] it was 0.9; in assay [5], 3.6; in assay [9] it was 1.9. In addition, the EC50 in assay [2] was 3 ng/mL (≈ 1.81 nM). Also, the Cytotoxicity in [4] came out at 14%. Besides, the figures for the Cytokine induction in [6] and in assay [8] were 4.8 and 1.7, respectively. In [7], this compound displayed a Dose of 0.6 µg/kg.
On to `CCCCCCCCCCCCCC(=O)O[C@H](CCCCCCCCCCC)CC(=O)N[C@H](CO)CO[C@@H]1OC(CO)[C@H](OP(=O)(O)O)C(OC(=O)C[C@@H](CCCCCCCCCCC)OC(=O)CCCCCCCCCCCCC)[C@@H]1NC(=O)C[C@@H](CCCCCCCCCCC)OC(=O)CCCCCCCCCCCCC` (stereo partly specified), for which the Response in [1] is reported as 4.3; in assay [3], 1.6; in assay [5], 3.8; in assay [9] it was 2.2. Moreover, the EC50 in [2] was determined as 9 ng/mL (≈ 5.48 nM). Further, the Cytotoxicity in assay [4] was found to be 21%. Moreover, the Cytokine induction was determined as 4.9 in assay [6] and 3.5 in [8]. In [7], the Dose turned out to be 10 µg/kg.
`CCCCCCCCCCC[C@H](CC(=O)N[C@@H](CO[C@@H]1OC(CO)[C@H](OP(=O)(O)O)C(OC(=O)C[C@@H](CCCCCCCCCCC)OC(=O)CCCCCCCCC)[C@@H]1NC(=O)C[C@@H](CCCCCCCCCCC)OC(=O)CCCCCCCCC)C(=O)O)OC(=O)CCCCCCCCC` (stereo partly specified): the Response in assay [1] turned out to be 6.8; in assay [3], 2.8; in assay [5] it was 18.9; in [9] it was 4.2. Moreover, the EC50 in assay [2] turned out to be 0.06 ng/mL (≈ 0.0403 nM). Also, the Cytotoxicity in assay [4] is on record as 58%. Besides, the Cytokine induction is reported as 23 in assay [6] and >6 in assay [8]. Also, the Dose in [7] was <0.06 µg/kg.
For the compound `CCCCCCCCCCCCCC(=O)O[C@H](CCCCCCCCCCC)CC(=O)NCCCO[C@@H]1OC(CO)[C@H](OP(=O)(O)O)C(OC(=O)C[C@@H](CCCCCCCCCCC)OC(=O)CCCCCCCCCCCCC)[C@@H]1NC(=O)C[C@@H](CCCCCCCCCCC)OC(=O)CCCCCCCCCCCCC` (stereo partly specified), the Response in assay [1] is listed as 5.8; in assay [3] it was 6.1; in [5], 4.7; in assay [9] it was 2.2. Besides, the EC50 in assay [2] was 8 ng/mL (≈ 4.92 nM). Moreover, in assay [4], the Cytotoxicity turned out to be 38%. The values for the Cytokine induction in assay [6] and in assay [8] were 3.5 and 2.3, respectively. Also, in assay [7], the Dose is 10 µg/kg.
